The results in this text go back to ChEMBL document CHEMBL4368894, “Fluorine substituted methoxyphenylalkyl amides as potent melatonin receptor agonists” (Medchemcomm, 2019).

Assay [1] has as its target T1, Melatonin receptor type 1C (Xenopus laevis) (UniProt P49219).
T1 sequence (whole entry): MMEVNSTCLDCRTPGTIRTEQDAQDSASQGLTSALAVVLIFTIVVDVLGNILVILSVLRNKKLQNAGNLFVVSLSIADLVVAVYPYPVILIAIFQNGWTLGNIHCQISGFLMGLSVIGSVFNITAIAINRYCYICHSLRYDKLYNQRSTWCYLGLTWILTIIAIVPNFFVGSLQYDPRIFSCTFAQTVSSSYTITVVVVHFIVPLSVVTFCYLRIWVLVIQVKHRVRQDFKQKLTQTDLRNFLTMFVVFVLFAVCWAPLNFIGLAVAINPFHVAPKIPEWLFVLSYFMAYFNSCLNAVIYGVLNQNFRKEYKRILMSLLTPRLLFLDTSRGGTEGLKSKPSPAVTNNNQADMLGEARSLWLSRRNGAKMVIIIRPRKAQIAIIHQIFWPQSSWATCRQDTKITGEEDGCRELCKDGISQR
In words: Antagonist activity at Melatonin receptor type 1C in Xenopus laevis melanophores assessed as inhibition of melatonin-induced pigment aggregation response up to 10^-4M pre-incubated 60 mins before melatonin addition by microtiter plate reader based absorbance detection assay.

Assay [2] concerns the target T1, Melatonin receptor type 1C (Xenopus laevis). In words: Agonist activity at Melatonin receptor type 1C in Xenopus laevis melanophores assessed as induction of pigment aggregation response by microtiter plate reader based absorbance detection assay relative to melatonin. Summed up: (§1)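 Cultured melanophores (about 6-8 x 10³ per well) switched to 0.7 x L-15 medium with 1 mg·mL⁻¹ bovine albumin 1 h before concentration-response runs, in which pigment stays dispersed. Aggregation read as absorbance at 630 nm before and after drug, expressed as fractional change 1-(A_f/A_i). Drugs diluted fresh from 10⁻² M methanol or DMSO stocks; final solvent at most 1% v/v.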

Assay [3] deals with T2, Melatonin receptor type 1C (Xenopus laevis, UniProt P49219).
T2 sequence (P49219 whole entry): T1 sequence (whole entry)
In words: Agonist activity at Melatonin receptor type 1C in Xenopus laevis melanophores assessed as induction of pigment aggregation response by microtiter plate reader based absorbance detection assay. Summed up:
as §1

For assay [4], the target named is T1, Melatonin receptor type 1C (Xenopus laevis). In words: Antagonist activity at Melatonin receptor type 1C in Xenopus laevis melanophores assessed as inhibition of melatonin-induced pigment aggregation response pre-incubated 60 mins before melatonin addition by microtiter plate reader based absorbance detection assay. Details: concentration or dose not given beside the values. Summed up: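 Melanophores pre-equilibrated 1 h in 0.7 x L-15 medium containing 1 mg·mL⁻¹ bovine albumin. Antagonist (10⁻⁵ M) added 60 min ahead of melatonin, and melatonin concentration-response curves run with and without it. Pigment aggregation read as 630 nm absorbance change, 1-(A_f/A_i). pK_B taken as log(concentration ratio – 1) – log[antagonist]. Solvent at most 1% v/v.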

Each structure is given as a SMILES string. The source made the active and inactive calls. The calls are words filed in the database; no cut-off is given here.

Broadly, the inhibition is the drop in the measured response relative to a control, in per cent. The EC50 is the midpoint of the concentration-response curve. For `CCCC(=O)NCCc1cc(OC)ccc1F`, the inhibition result in assay [1] is “inactive”. For the same compound, in assay [2], the Efficacy came out at 100%. Further, the 50% effective concentration (EC50) in assay [3] is 251 nM.
Taken in the same sequence, the figures for `CCCC(=O)NCC(C)(C)c1ccc(F)c(OC)c1` were “inactive”, 100% and 0.0229 nM.
As to `CCC(=O)NCCCc1cc(OC)ccc1F`, the inhibition result in assay [1] is “inactive”. The Efficacy in assay [2] is 100%. The EC50 in assay [3] was 3.72 nM.
As for `CCC(=O)NCCc1ccc(F)c(OC)c1`, in assay [1], the inhibition result was “inactive”. Moreover, the Efficacy in assay [2] was determined as 100%. For the same compound, in assay [3], the EC50 is 85.1 nM.
`COc1ccc(F)c(CCNC(C)=O)c1`: the inhibition entry in assay [1] is “inactive”. The Efficacy in assay [2] was 100%. In addition, the EC50 in assay [3] is 2450 nM.
On the same counts, the results for `CCC(=O)NCC(C)(C)c1cc(OC)ccc1F` are “inactive”, 100% and 269 nM.
Take `CCCC(=O)NCc1ccc(OC)c(F)c1`: the inhibition in assay [4] amounted to 37%. For the same compound, in assay [2], the Efficacy was found to be 57%. Also, the 50% effective concentration (EC50) in assay [3] is 661 nM.
On to `CCCC(=O)NCc1ccc(F)c(OC)c1`, for which the inhibition result in assay [1] was “inactive”. For the same compound, the Efficacy in assay [2] amounted to 75%. In assay [3], the EC50 is 2510 nM.
Take `CCC(=O)NCc1cc(OC)ccc1F`: in assay [4], the inhibition turned out to be 23%. Moreover, the Efficacy in assay [2] worked out at 69%. The EC50 in assay [3] is 2400 nM.
On to `COc1ccc(CCNC(C)=O)cc1F`, for which, in assay [1], the inhibition entry was “inactive”. In addition, the Efficacy in assay [2] worked out at 80%. The EC50 in assay [3] is 2400 nM.
As for `CCCC(=O)NCC(C)(C)c1ccc(OC)c(F)c1`, in assay [1], the inhibition entry is “inactive”. Besides, the Efficacy in assay [2] came out at 100%. The 50% effective concentration (EC50) in assay [3] was 79.4 nM.
For the compound `COc1cc(CCCNC(C)=O)ccc1F`, the inhibition result in assay [1] is “inactive”. The Efficacy in assay [2] is 92%. In addition, the EC50 in assay [3] is 3.89 nM.
As to `CCCC(=O)NC(C)Cc1ccc(F)c(OC)c1` (stereo not drawn), the inhibition entry in assay [1] is “inactive”. Besides, in assay [2], the Efficacy worked out at 89%. For the same compound, the EC50 in assay [3] is 105 nM.
Consider `CCCC(=O)NCCc1ccc(OC)c(F)c1`, for which the inhibition in assay [4] worked out at 48%. For the same compound, the Efficacy in assay [2] was determined as 52%. The EC50 in assay [3] was 1200 nM.
As to `COc1ccc(C(C)(C)CNC(C)=O)cc1F`, the inhibition entry in assay [1] is “inactive”. The Efficacy in assay [2] came out at 100%. Also, the EC50 in assay [3] was 81.3 nM.
Taken in the same sequence, the figures for `COc1cc(CNC(C)=O)ccc1F` were “inactive”, 83% and 2090 nM.
For `CCCC(=O)NCc1cc(OC)ccc1F`, the inhibition in assay [4] turned out to be 44%. In addition, the Efficacy in assay [2] amounted to 43%. For the same compound, the EC50 in assay [3] was 1350 nM.
As for `CCC(=O)NCCc1cc(OC)ccc1F`, the inhibition result in assay [1] was “inactive”. Moreover, in assay [2], the Efficacy was determined as 100%. For the same compound, in assay [3], the EC50 was 794 nM.
As to `CCCC(=O)NCCCc1cc(OC)ccc1F`, the inhibition entry in assay [1] is “inactive”. Further, the Efficacy in assay [2] was determined as 100%. Also, the EC50 in assay [3] is 9.55 nM.
As to `CCCC(=O)NCCCc1ccc(OC)c(F)c1`, the inhibition in assay [4] stood at 19%. Further, the Efficacy in assay [2] came to 73%. In addition, the EC50 in assay [3] was 417 nM.
Turning to `COc1ccc(F)c(C(C)(C)CNC(C)=O)c1`, in assay [1], the inhibition result is “inactive”. In addition, the Efficacy in assay [2] was 100%. For the same compound, the EC50 in assay [3] is 182 nM.
Turning to `CCC(=O)NCCCc1ccc(F)c(OC)c1`, the inhibition result in assay [1] was “inactive”. Besides, in assay [2], the Efficacy stood at 89%. Moreover, in assay [3], the EC50 is 1.1 nM.
As for `CC(=O)NCCc1c(Cc2ccccc2)[nH]c2ccccc12`, the inhibition in assay [4] was 100%.
For the compound `COc1ccc(F)c(CCCNC(C)=O)c1`, the inhibition result in assay [1] was “inactive”. Moreover, the Efficacy in assay [2] amounted to 100%. Further, the EC50 in assay [3] was 20.4 nM.
On the same counts, the results for `CCC(=O)NCC(C)(C)c1ccc(F)c(OC)c1` are “inactive”, 100% and 0.537 nM.
As to `COc1cc(CCNC(C)=O)ccc1F`, the inhibition entry in assay [1] is “inactive”. For the same compound, in assay [2], the Efficacy worked out at 100%. Besides, the EC50 in assay [3] was 275 nM.
On the same counts, the results for `CCCC(=O)NCCCc1ccc(F)c(OC)c1` are “inactive”, 89% and 0.891 nM.
Regarding `COc1ccc(CCCNC(C)=O)cc1F`, the inhibition result in assay [1] is “inactive”. Also, the Efficacy in assay [2] was 79%. Also, the EC50 in assay [3] was 1820 nM.
In the case of `CCCC(=O)NCC(C)(C)c1cc(OC)ccc1F`, the inhibition result in assay [1] is “inactive”. The Efficacy in assay [2] was 100%. The concentration for a half-maximal effect (EC50) in assay [3] was 97.7 nM.
Consider `CCC(=O)NCC(C)(C)c1ccc(OC)c(F)c1`, for which the inhibition entry in assay [1] is “inactive”. The Efficacy in assay [2] amounted to 100%. In assay [3], the EC50 was 93.3 nM.
With `CCC(=O)NCc1ccc(F)c(OC)c1`, the inhibition result in assay [1] is “inactive”. The Efficacy in assay [2] was found to be 86%. For the same compound, the EC50 in assay [3] was 2880 nM.
In the case of `COc1ccc(CNC(C)=O)cc1F`, the inhibition entry in assay [1] was “inactive”. Also, in assay [2], the Efficacy amounted to 77%. For the same compound, the EC50 in assay [3] was 1510 nM.
Taken in the same sequence, the figures for `COc1ccc(F)c(CNC(C)=O)c1` were “inactive”, 100% and 1950 nM.
On the same counts, the results for `CCC(=O)NCCc1ccc(OC)c(F)c1` are “inactive”, 80% and 1350 nM.
For the compound `COc1ccc2[nH]cc(CCNC(C)=O)c2c1` [MELATONIN], the EC50 in assay [3] is 0.123 nM.
For `CCC(=O)NCc1ccc(OC)c(F)c1`, the inhibition in assay [4] was found to be 24%. In assay [2], the Efficacy was 51%. The EC50 in assay [3] is 1050 nM.
For `CCCC(=O)NCCc1ccc(F)c(OC)c1`, the inhibition result in assay [1] was “inactive”. Also, the Efficacy in assay [2] was 100%. The EC50 in assay [3] is 66.1 nM.
Consider `CCC(=O)NCCCc1ccc(OC)c(F)c1`, for which the inhibition in assay [4] was 8%. The Efficacy in assay [2] worked out at 78%. In addition, in assay [3], the EC50 was 871 nM.
Take `COc1cc(C(C)(C)CNC(C)=O)ccc1F`: the inhibition result in assay [1] is “inactive”. Further, the Efficacy in assay [2] was 100%. For the same compound, the EC50 in assay [3] was 1.82 nM.
